Measured values as given in ChEMBL document CHEMBL1143122, “Novel analogs of D-e-MAPP and B13. Part 1: synthesis and evaluation as potential anticancer agents” (Bioorg Med Chem, 2008).

Columns and labels:
LOX IMVI = assay: Antiproliferative activity against human LOXIMVI cells after 48 hrs; type: functional; conditions: for TGI: read-out: Log TGI (converted)
Method in brief: (§1)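 NCI 60-cell screen. Cells were grown in RPMI 1640 with 5% FBS and 2 mM L-glutamine, then plated at 5,000–40,000 cells/well according to doubling time and preincubated for 24 h at 37 °C in 5% CO2. Compounds were dissolved in DMSO at 400× the top final concentration and tested at five 10-fold dilutions from 10−4 to 10−8 M for 48 h. Growth was read spectrophotometrically; GI50 is 50% net protein reduction.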

Malme-3M = assay: Antiproliferative activity against human MALME3M cells after 48 hrs; type: functional; conditions: for TGI: read-out: Log TGI (converted); method in brief: as §1
SK-MEL-2 = assay: Antiproliferative activity against human SKMEL2 cells after 48 hrs; type: functional; conditions: SK-MEL-2, 48 h; for TGI: read-out: Log TGI (converted); method in brief: as §1
SK-MEL-5 = assay: Antiproliferative activity against human SKMEL5 cells after 48 hrs; type: functional; conditions: SK-MEL-5, 48 h; for TGI: read-out: Log TGI (converted); method in brief: as §1
UACC-62 = assay: Antiproliferative activity against human UACC62 cells after 48 hrs; type: functional; conditions: UACC-62, 48 h; for TGI: read-out: Log TGI (converted)
Method in brief: (§2)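 NCI 60-cell-line screen. Lines grown in RPMI 1640 with 5% fetal bovine serum and 2 mM L-glutamine, plated at 5,000–40,000 cells/well according to doubling time, left 24 h at 37 °C in 5% CO2. Drug stocks in DMSO at 400-fold the top final concentration. Five 10-fold dilutions, 10−4 to 10−8 M, incubated 48 h. Growth read spectrophotometrically as net protein; GI50 taken as 50% reduction.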

IGROV-1 = assay: Antiproliferative activity against human IGROV1 cells after 48 hrs; type: functional; conditions: IGROV-1, 48 h; for TGI: read-out: Log TGI (converted); method in brief: as §1
OVCAR-8 = assay: Antiproliferative activity against human OVCAR8 cells after 48 hrs; type: functional; conditions: OVCAR-8, 48 h; for TGI: read-out: Log TGI (converted); method in brief: as §1
786-0 = assay: Antiproliferative activity against human 786-0 cells after 48 hrs; type: functional; conditions: 786-0, 48 h; for CC50: read-out: Log LC50 (the source's name) (converted); for TGI: read-out: Log TGI (converted); method in brief: as §1
A498 = assay: Antiproliferative activity against human A498 cells after 48 hrs; type: functional; conditions: A498, 48 h; for CC50: read-out: Log LC50 (the source's name) (converted); for TGI: read-out: Log TGI (converted); method in brief: as §1
ACHN = assay: Antiproliferative activity against human ACHN cells after 48 hrs; type: functional; conditions: for CC50: read-out: Log LC50 (the source's name) (converted); for TGI: read-out: Log TGI (converted); method in brief: as §1
SN12C = assay: Antiproliferative activity against human SN12C cells after 48 hrs; type: functional; conditions: for TGI: read-out: Log TGI (converted); method in brief: as §1
TK-10 = assay: Antiproliferative activity against human TK10 cells after 48 hrs; type: functional; conditions: TK-10, 48 h; for CC50: read-out: Log LC50 (the source's name) (converted); for TGI: read-out: Log TGI (converted); method in brief: as §2
HOP-62 = assay: Antiproliferative activity against human HOP62 cells after 48 hrs; type: functional; conditions: HOP-62, 48 h; for CC50: read-out: Log LC50 (the source's name) (converted); for TGI: read-out: Log TGI (converted); method in brief: as §1
HOP-92 = assay: Antiproliferative activity against human HOP92 cells after 48 hrs; type: functional; conditions: HOP-92, 48 h; for TGI: read-out: Log TGI (converted); method in brief: as §1
NCI-H460 = assay: Antiproliferative activity against human NCI-H460 cells after 48 hrs; type: functional; conditions: NCI-H460, 48 h; for TGI: read-out: Log TGI (converted); method in brief: as §1
NCI-H522 = assay: Antiproliferative activity against human NCI-H522 cells after 48 hrs; type: functional; conditions: NCI-H522, 48 h; for TGI: read-out: Log TGI (converted); method in brief: as §1
HCC 2998 = assay: Antiproliferative activity against human HCC2998 cells after 48 hrs; type: functional; conditions: HCC 2998, 48 h; for CC50: read-out: Log LC50 (the source's name) (converted); for TGI: read-out: Log TGI (converted); method in brief: as §1
HCT-116 = assay: Antiproliferative activity against human HCT116 cells after 48 hrs; type: functional; conditions: HCT-116, 48 h; for TGI: read-out: Log TGI (converted); method in brief: as §1
KM12 = assay: Antiproliferative activity against human KM12 cells after 48 hrs; type: functional; conditions: Homo sapiens, KM12, 48 h; for CC50: read-out: Log LC50 (the source's name) (converted); for TGI: read-out: Log TGI (converted); method in brief: as §1
SW-620 = assay: Antiproliferative activity against human SW620 cells after 48 hrs; type: functional; conditions: SW-620, 48 h; method in brief: as §2
SF-295 = assay: Antiproliferative activity against human SF295 cells after 48 hrs; type: functional; conditions: SF-295, 48 h; for TGI: read-out: Log TGI (converted); method in brief: as §1
SNB-75 = assay: Antiproliferative activity against human SNB75 cells after 48 hrs; type: functional; conditions: SNB-75, 48 h; for CC50: read-out: Log LC50 (the source's name) (converted); for TGI: read-out: Log TGI (converted); method in brief: as §1
CCRF-CEM = assay: Antiproliferative activity against human CCRF-CEM cells after 48 hrs; type: functional; conditions: for CC50: read-out: Log LC50 (the source's name) (converted); for TGI: read-out: Log TGI (converted); method in brief: as §1
[1] = Antiproliferative activity against human HL60(TB) cells after 48 hrs; type: functional, HL-60(TB); conditions: HL-60, 48 h; for TGI: read-out: Log TGI (converted)
Method in brief: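 NCI 60-line panel screen: cells grown in RPMI 1640 with 5% fetal bovine serum and 2 mM L-glutamine, plated at 5,000–40,000 cells/well by doubling time, and preincubated 24 h at 37 °C in 5% CO2. Drugs were solubilised in DMSO at 400-fold the final maximum and tested at five 10-fold dilutions from 10−4 to 10−8 M for 48 h. Net protein was read spectrophotometrically, and the concentration giving 50% reduction was reported as log10 GI50.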

K562 = assay: Antiproliferative activity against human K562 cells after 48 hrs; type: functional; conditions: K562, 48 h; for TGI: read-out: Log TGI (converted); method in brief: as §1
[2] = Antiproliferative activity against human […] cells after 48 hrs; type: functional; conditions: for TGI: read-out: Log TGI (converted); method in brief: as §1
[3] = read-out: Log LC50 (the source's name) (converted)

## CCCCCCCCCCCCCCN[C@H](CO)[C@H](O)c1ccccc1
LOX IMVI
  GI50: 1.78 µM
  LC50: 5.75 µM
  TGI: 3.16 µM
Malme-3M
  GI50: 2.09 µM
  LC50: 9.55 µM
  TGI: 3.8 µM
SK-MEL-2
  GI50: 2.14 µM
  LC50: > 100 µM
  TGI: 4.79 µM
SK-MEL-5
  GI50: 2.14 µM
  TGI: 4.07 µM
UACC-62
  GI50: 1.82 µM
  LC50: 7.59 µM
  TGI: 3.72 µM
IGROV-1
  GI50: 1.55 µM
  TGI: 3.24 µM
OVCAR-8
  GI50: 1.86 µM
  TGI: 3.8 µM
786-0
  GI50: 1.62 µM
  CC50: 5.62 µM
  TGI: 3.02 µM
A498
  GI50: 18.2 µM
  CC50: > 100 µM
  TGI: 42.7 µM
ACHN
  GI50: 1.74 µM
  CC50: 5.62 µM
  TGI: 3.16 µM
SN12C
  GI50: 1.74 µM
  LC50 (50% net cell kill): 6.46 µM
  TGI: 3.31 µM
TK-10
  GI50: 2 µM
  CC50: 13.8 µM
  TGI: 4.68 µM
HOP-62
  GI50: 1.48 µM
  CC50: 5.37 µM
  TGI: 2.82 µM
HOP-92
  GI50: 1.41 µM
  LC50: 5.89 µM
  TGI: 2.88 µM
NCI-H460
  GI50: 1.86 µM
  TGI: 3.47 µM
NCI-H522
  GI50: 2 µM
  TGI: 3.8 µM
HCC 2998
  GI50: 1.66 µM
  CC50: 5.62 µM
  TGI: 3.09 µM
HCT-116
  GI50: 1.74 µM
  LC50: 5.62 µM
  TGI: 3.16 µM
KM12
  GI50: 1.86 µM
  CC50: 5.89 µM
  TGI: 3.31 µM
SW-620
  GI50: 2.4 µM
  LC50 (concentration killing 50% of cells): > 100 µM
SF-295
  GI50: 1.86 µM
  LC50: 6.76 µM
  TGI: 3.55 µM
SNB-75
  GI50: 2.29 µM
  CC50: 27.5 µM
  TGI: 5.62 µM
CCRF-CEM
  GI50: 1.58 µM
  CC50: 7.94 µM
  TGI: 3.55 µM
[1]
  GI50: 3.31 µM
  LC50: 8.51 µM
  TGI: 3.72 µM
K562
  GI50: 2.24 µM
  LC50: > 100 µM
  TGI: 4.9 µM
[2]
  GI50: 3.16 µM
  LC50: 91.2 µM
  TGI: 17.4 µM

## CCCCCCCCCCCCCCN[C@@H](CO)Cc1ccccc1
LOX IMVI
  GI50: 1.58 µM
  LC50: 5.75 µM
  TGI: 3.02 µM
Malme-3M
  GI50: 2 µM
  LC50: 6.31 µM
  TGI: 3.55 µM
SK-MEL-2
  GI50: 2.69 µM
  LC50: > 100 µM
  TGI: 5.5 µM
SK-MEL-5
  GI50: 1.78 µM
  TGI: 3.24 µM
SK-MEL-5; [3]
  CC50: 6.03 µM
UACC-62
  GI50: 2 µM
  LC50: 7.94 µM
  TGI: 3.98 µM
IGROV-1
  GI50: 1.91 µM
  TGI: 3.72 µM
OVCAR-8
  GI50: 1.91 µM
  TGI: 3.8 µM
786-0
  GI50: 1.82 µM
  CC50: 5.89 µM
  TGI: 3.24 µM
A498
  GI50: 14.5 µM
  CC50: 52.5 µM
  TGI: 27.5 µM
ACHN
  GI50: 1.7 µM
  CC50: 5.89 µM
  TGI: 3.16 µM
SN12C
  GI50: 1.86 µM
  LC50 (50% net cell kill): 7.41 µM
  TGI: 3.72 µM
TK-10
  GI50: 2.04 µM
  CC50: 6.76 µM
  TGI: 3.72 µM
HOP-62
  GI50: 1.23 µM
  CC50: 5.37 µM
  TGI: 2.57 µM
HOP-92
  GI50: 1.23 µM
  LC50: 6.46 µM
  TGI: 2.82 µM
NCI-H460
  GI50: 1.82 µM
  TGI: 3.39 µM
NCI-H460; [3]
  CC50: 6.17 µM
NCI-H522
  GI50: 2.09 µM
  TGI: 3.98 µM
HCC 2998
  GI50: 2.24 µM
  CC50: 6.17 µM
  TGI: 3.72 µM
HCT-116
  GI50: 2.04 µM
  LC50: 6.76 µM
  TGI: 3.72 µM
KM12
  GI50: 1.86 µM
  CC50: 6.17 µM
  TGI: 3.39 µM
SW-620
  GI50: 2 µM
  LC50 (concentration killing 50% of cells): 8.13 µM
SW-620; read-out: Log TGI (converted)
  TGI: 4.07 µM
SF-295
  GI50: 1.78 µM
  LC50: 6.17 µM
  TGI: 3.31 µM
SNB-75
  GI50: 2.19 µM
  CC50: 14.1 µM
  TGI: 4.79 µM
CCRF-CEM
  GI50: 1.74 µM
  CC50: 7.76 µM
  TGI: 3.72 µM
[1]
  GI50: 1.78 µM
  LC50: 9.33 µM
  TGI: 4.07 µM
K562
  GI50: 1.82 µM
  LC50: 9.33 µM
  TGI: 4.07 µM
[2]
  GI50: 4.68 µM
  LC50: 45.7 µM
  TGI: 17 µM
